Experimental data collected from several papers.
Compare with care: the assays were run in different laboratories.
Target: Dual specificity mitogen-activated protein kinase kinase 6 (MAP2K6, Homo sapiens, UniProt P52564)
Residues used in one study (P52564 1-334): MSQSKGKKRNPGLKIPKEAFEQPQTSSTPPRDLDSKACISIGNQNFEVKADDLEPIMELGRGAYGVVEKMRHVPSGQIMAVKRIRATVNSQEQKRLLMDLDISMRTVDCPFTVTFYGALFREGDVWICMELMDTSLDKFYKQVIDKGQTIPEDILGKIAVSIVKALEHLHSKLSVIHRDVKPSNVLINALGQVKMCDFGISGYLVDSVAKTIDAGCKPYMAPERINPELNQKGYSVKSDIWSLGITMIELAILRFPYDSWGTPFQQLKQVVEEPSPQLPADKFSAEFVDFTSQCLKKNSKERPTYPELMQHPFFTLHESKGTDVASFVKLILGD

`Cc1cnn2ncc(-c3ccnc(N(C)C)n3)c2c1` gave a remaining binding of 100% (binding; 1 µM).
The remaining binding of `Nc1ncc2c(n1)-c1c([nH]c3ccc(C#CC4CC4)cc13)CCCC2` is reported as 100% (binding; competition with immobilised ligand; 1 µM).
The remaining binding of `FC(F)(F)Oc1cccc(-c2cnc3ccc(-c4ccncc4)nn23)c1` is reported as 84% (cell-free assay; competition with immobilised ligand; 5 µM).
For `CCC(=O)N[C@@H]1CC[C@H](C(=O)N(C)c2ccc(-c3nc4ccccc4o3)cc2)C1`, the remaining binding was 100% (cell-free assay; competition with immobilised ligand; 1 µM).
The remaining binding of `O=C(c1ccc(Nc2ncc(Cl)c(-c3cc4ccccc4s3)n2)cc1)N1CCC(N2CCCC2)CC1` is reported as 37% (binding; competition with immobilised ligand; 1 µM).
For `CCN1CCN(Cc2ccc(C(=O)Nc3ccc(C)c(Oc4ccc5c(c4)CC(=O)N5)c3)cc2C(F)(F)F)CC1`, the remaining binding was 100% (binding; competition with immobilised ligand; 1 µM).
With `O=C(Nc1c[nH]nc1C(=O)NC1CCNCC1)c1cc(F)cc(F)c1` the remaining binding was 100% (binding; competition with immobilised ligand; 1 µM).
`CN(C)c1nccc(-c2cnn3ncccc23)n1` gave a remaining binding of 58% (binding; 1 µM).
`O=C(c1ccc(Nc2ncc(Cl)c(-c3ccc(Cl)s3)n2)cc1)N1CCC(N2CCCC2)CC1` gave a remaining binding of 29% (binding; competition with immobilised ligand; 1 µM).
With `CC1CCCN1c1nccc(-c2cnn3ncccc23)n1` (centres unmarked) the remaining binding was 100% (binding; 1 µM).
`COc1cnc(Nc2cccc(S(N)(=O)=O)c2)nc1N1CCN(c2ccccc2)C(=O)C1` has a remaining binding of 100% (binding; competition with immobilised ligand; 1 µM).
`C[C@H](NC(=O)c1cnc2n1[C@](C)(Cc1ccc(C#N)cc1)C(=O)N2c1cc(Cl)c(F)c(Cl)c1)C(=O)NC1(c2ccccn2)CC1` gave a remaining binding of 80% (cell-free assay; competition with immobilised ligand; 1 µM).
The remaining binding of `F[C@@H]1CCN(c2nccc(-c3cnn4ncccc34)n2)C1` is reported as 100% (binding; 1 µM).
For `C[C@H](c1ccnc(Nc2nc3ccc(-c4cc(N(C)C)ncn4)cc3[nH]2)c1)N1CCN(C(=O)CC(F)(F)F)CC1`, the remaining binding was 96% (cell-free assay; competition with immobilised ligand; 0.1 µM).
The remaining binding of `O=C(c1ccc(Nc2nccc(-c3cc4ccccc4s3)n2)cc1)N1CCC(N2CCCC2)CC1` is reported as 33% (binding; competition with immobilised ligand; 1 µM).
The remaining binding of `Cn1nc(C(=O)NCc2ccc(C(=O)O)cc2)cc1-c1ccc2[nH]ccc2c1` is reported as 100% (cell-free assay; competition with immobilised ligand; 0.1 µM).
With `CNC(=O)[C@@H]1CC[C@@H](n2c(-c3ccc4cnccc4c3)nc3ccc(C(=O)NCc4cccc(C(N)=O)c4)cc32)C1` the remaining binding was 100% (binding; competition with immobilised ligand; 1 µM).
With `N[C@@H]1CCN(c2nccc(-c3cnn4ncccc34)n2)C1` the remaining binding was 100% (binding; 1 µM).
For `CN([C@@H]1CCc2c(CC(=O)O)c3ccccc3n2C1)S(=O)(=O)c1ccc(F)cc1`, the remaining binding was 100% (cell-free assay; competition with immobilised ligand; 1 µM).
`CN(c1nccc(-c2cnn3ncccc23)n1)C1CC1` gave a remaining binding of 100% (binding; 1 µM).
The remaining binding of `Cn1nc(C(F)(F)F)cc1-c1cnc(N2CCc3cc(S(=O)(=O)Nc4c(F)cc(Cl)cc4F)cc(N4CCCC4=O)c32)nc1` is reported as 100% (cell-free assay; competition with immobilised ligand; 1 µM).
`C[C@@H]1CCN(c2nccc(-c3cnn4ncccc34)n2)C1` has a remaining binding of 100% (binding; 1 µM).
`CNC(=O)Nc1ccc2c(c1)CC[C@@]21OC(=O)N(CC(=O)N(Cc2ccc(F)cc2)[C@@H](C)C(F)(F)F)C1=O` has a remaining binding of 100% (cell-free assay; competition with immobilised ligand; 1 µM).
